In ChEMBL document CHEMBL1141374 (J Med Chem, 2007):

Experiments:
[1] = system: A549; assay: Growth inhibition in A549 cells; assay type: functional; details: Homo sapiens
[2] = system: SK-MEL-5; assay: Growth inhibition in SK-MEL-5 cells; assay type: functional; details: Homo sapiens
[3] = system: COLO 205; assay: Growth inhibition in COLO205 cells; assay type: functional; details: Homo sapiens
[4] = system: 786-0; assay: Growth inhibition in 786-0 cells; assay type: functional; details: Homo sapiens
[5] = system: BT-549; assay: Growth inhibition in BT549 cells; assay type: functional; details: Homo sapiens
[6] = Cytotoxicity against P-glycoprotein-overexpressing KB-V1 cell line; assay type: cell-based; details: Homo sapiens
In short: (§1)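 Log-phase cells were diluted to 20 000–30 000 cells/mL, seeded, and left to attach overnight. They were then exposed to compounds at 10^–5–10^–12 M for 72 h at 37 °C in 5% CO2. Viable cells were measured by MTT, with absorbance read at 595 nm. Each compound ran in triplicate in at least three independent assays. IC50 came from nonlinear regression, and average values were reported.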

[7] = system: SK-OV-3; assay: Growth inhibition in SKOV3 cells; assay type: functional; details: Homo sapiens
[8] = system: NCI-H23; assay: Growth inhibition in NCI-H23 cells; assay type: functional; details: Homo sapiens
[9] = system: HeLa; assay: Cytotoxicity against HeLa cell line; assay type: cell-based; details: Homo sapiens; in short: as §1
[10] = system: NCI-H322M; assay: Growth inhibition in NCI-H322M cells; assay type: functional; details: Homo sapiens
[11] = system: PC-3; assay: Growth inhibition in PC3 cells; assay type: functional; details: Homo sapiens
[12] = system: ZR-75-1; assay: Cytotoxicity against ZR-75-1 cell line; assay type: cell-based; details: Homo sapiens; in short: as §1
[13] = Growth inhibition in HCC116 cells; assay type: functional; details: Homo sapiens
[14] = system: HCT-116; assay: Cytotoxicity against HCT116 cell line; assay type: cell-based; details: Homo sapiens; in short: as §1
[15] = system: HOP-92; assay: Growth inhibition in HOP92 cells; assay type: functional; details: Homo sapiens
[16] = system: CCRF-CEM; assay: Growth inhibition in CCRF-CEM cells; assay type: functional; details: Homo sapiens
[17] = system: NCI-H226; assay: Growth inhibition in NCI-H226 cells; assay type: functional; details: Homo sapiens
[18] = system: ACHN; assay: Growth inhibition in ACHN cells; assay type: functional; details: Homo sapiens
[19] = system: DU-145; assay: Growth inhibition in DU145 cells; assay type: functional; details: Homo sapiens
[20] = system: LOX IMVI; assay: Growth inhibition in LOX IMVI cells; assay type: functional; details: Homo sapiens
[21] = system: EKVX; assay: Growth inhibition in EKVX cells; assay type: functional; details: Homo sapiens
[22] = system: OVCAR-5; assay: Growth inhibition in OVCAR5 cells; assay type: functional; details: Homo sapiens
[23] = system: HOP-62; assay: Growth inhibition in HOP62 cells; assay type: functional; details: Homo sapiens
[24] = system: HCC 2998; assay: Growth inhibition in HCC2998 cells; assay type: functional; details: Homo sapiens
[25] = system: SK-MEL-28; assay: Growth inhibition in SK-MEL-28 cells; assay type: functional; details: Homo sapiens
[26] = system: SF-539; assay: Growth inhibition in SF539 cells; assay type: functional; details: Homo sapiens
[27] = Cytotoxicity against KB-3-1 cell line; assay type: cell-based; details: Homo sapiens; in short: as §1
[28] = system: HT-29; assay: Growth inhibition in HT29 cells; assay type: functional; details: Homo sapiens
[29] = system: U-251; assay: Growth inhibition in U251cells; assay type: functional; details: Homo sapiens
[30] = Growth inhibition in HS 578T cells; assay type: functional; details: Homo sapiens
[31] = system: SF-268; assay: Growth inhibition in SF268 cells; assay type: functional; details: Homo sapiens
[32] = system: UACC-62; assay: Growth inhibition in UACC62 cells; assay type: functional; details: Homo sapiens
[33] = system: HL-60; assay: Growth inhibition in HL60 cells; assay type: functional; details: Homo sapiens
[34] = system: MDA-MB-435; assay: Growth inhibition in MDA-MB-435 cells; assay type: functional; details: Homo sapiens
[35] = system: TK-10; assay: Growth inhibition in TK10 cells; assay type: functional; details: Homo sapiens
[36] = Growth inhibition in MDA-MB-231/ATCC cells; assay type: functional; details: Homo sapiens
[37] = system: NCI-H460; assay: Growth inhibition in NCI-H460 cells; assay type: functional; details: Homo sapiens
[38] = system: CAKI-1; assay: Growth inhibition in CAK1-1 cells; assay type: functional; details: Homo sapiens
[39] = system: SF-295; assay: Growth inhibition in SF295 cells; assay type: functional; details: Homo sapiens
[40] = system: SN12C; assay: Growth inhibition in SN12C cells; assay type: functional; details: Homo sapiens
[41] = system: KM12; assay: Growth inhibition in KM12 cells; assay type: functional; details: Homo sapiens
[42] = system: SNB-19; assay: Growth inhibition in SNB19 cells; assay type: functional; details: Homo sapiens
[43] = system: K562; assay: Growth inhibition in K562 cells; assay type: functional; details: Homo sapiens
[44] = system: A498; assay: Growth inhibition in A498 cells; assay type: functional; details: Homo sapiens
[45] = system: SW-620; assay: Growth inhibition in SW620 cells; assay type: functional; details: Homo sapiens
[46] = system: OVCAR-8; assay: Growth inhibition in OVCAR8 cells; assay type: functional; details: Homo sapiens
[47] = system: UACC-257; assay: Growth inhibition in UACC257 cells; assay type: functional; details: Homo sapiens
[48] = system: SNB-75; assay: Growth inhibition in SNB75 cells; assay type: functional; details: Homo sapiens
[49] = system: OVCAR-3; assay: Growth inhibition in OVCAR-3 cells; assay type: functional; details: Homo sapiens
[50] = system: MCF7; assay: Growth inhibition in MCF7 cells; assay type: functional; details: Homo sapiens
[51] = system: M14; assay: Growth inhibition in M14 cells; assay type: functional; details: Homo sapiens
[52] = Growth inhibition in HCC15 cells; assay type: functional; details: Homo sapiens
[53] = system: NCI/ADR-RES; assay: Growth inhibition in NCI/ADR-RES cells; assay type: functional; details: Homo sapiens
[54] = system: RXF 393; assay: Growth inhibition in RXF393 cells; assay type: functional; details: Homo sapiens
[55] = system: OVCAR-4; assay: Growth inhibition in OVCAR4 cells; assay type: functional; details: Homo sapiens
[56] = biological target: Tubulin; assay: Inhibition of tubulin polymerization; assay type: protein-complex assay, Homo sapiens
In short: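 Kit-based assay run per the manufacturer's instructions. Tubulin (>99% pure, 3 mg/mL) in G-PEM buffer, in a prewarmed plate with compound at 0.03–30 μM. OD340 nm read every 60 s at 37 °C for 1 h.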

[57] = system: IGROV-1; assay: Growth inhibition in IGROV1 cells; assay type: functional; details: Homo sapiens
[58] = system: SK-MEL-2; assay: Growth inhibition in SK-MEL-2 cells; assay type: functional; details: Homo sapiens
[59] = system: T47D; assay: Growth inhibition in T47D cells; assay type: functional; details: Homo sapiens
[60] = system: UO-31; assay: Growth inhibition in UO31 cells; assay type: functional; details: Homo sapiens
[61] = system: NCI-H522; assay: Growth inhibition in NCI-H522 cells; assay type: functional; details: Homo sapiens

## COc1ccc(-n2cnnc2-c2cc(OC)c(OC)c(OC)c2)cc1
[1]
  GI50: 8320 nM
[2]
  GI50: 2400 nM
[3]
  GI50: 3470 nM
[4]
  GI50: 2510 nM
[5]
  GI50: 9770 nM
[6]
  IC50: 907 nM
[7]
  GI50: 6460 nM
[8]
  GI50: 3160 nM
[9]
  IC50: 290 nM
[10]
  GI50: 5620 nM
[11]
  GI50: 4900 nM
[12]
  IC50: 522 nM
[13]
  GI50: 3020 nM
[14]
  IC50: 230 nM
[15]
  GI50: > 100000 nM
[16]
  GI50: 1860 nM
[17]
  GI50: 5250 nM
[18]
  GI50: 4470 nM
[19]
  GI50: 2950 nM
[20]
  GI50: 4370 nM
[21]
  GI50: 37200 nM
[22]
  GI50: 3800 nM
[23]
  GI50: 2090 nM
[24]
  GI50: 295 nM
[25]
  GI50: 9550 nM
[26]
  GI50: 4070 nM
[27]
  IC50: 373 nM
[28]
  GI50: 2140 nM
[29]
  GI50: 4370 nM
[30]
  GI50: 2950 nM
[31]
  GI50: 5890 nM
[32]
  GI50: 3240 nM
[33]
  GI50: 4070 nM
[34]
  GI50: 234 nM
[35]
  GI50: 9770 nM
[36]
  GI50: 3160 nM
[37]
  GI50: 3390 nM
[38]
  GI50: 2570 nM
[39]
  GI50: 1290 nM
[40]
  GI50: 4070 nM
[41]
  GI50: 2140 nM
[42]
  GI50: 5250 nM
[43]
  GI50: 631 nM
[44]
  GI50: 3800 nM
[45]
  GI50: 2750 nM
[46]
  GI50: 4790 nM
[47]
  GI50: 3980 nM
[48]
  GI50: 2340 nM
[49]
  GI50: 1740 nM
[50]
  GI50: 1700 nM
[51]
  GI50: 1950 nM
[52]
  GI50: 1700 nM
[53]
  GI50: 1780 nM
[54]
  GI50: 1580 nM
[55]
  GI50: 5500 nM

## COc1ccc(-n2cnnc2-c2cc(OC)c(OC)c(OC)c2)cc1O
[1]
  GI50: 1000 nM
[56]
  IC50: 6000 nM
[2]
  GI50: 288 nM
[3]
  GI50: 1170 nM
[4]
  GI50: 501 nM
[5]
  GI50: 3630 nM
[6]
  IC50: 544 nM
[7]
  GI50: 316 nM
[57]
  GI50: 447 nM
[8]
  GI50: 4270 nM
[9]
  IC50: 25 nM
[58]
  GI50: 724 nM
[10]
  GI50: 91200 nM
[11]
  GI50: 288 nM
[12]
  IC50: 141 nM
[13]
  GI50: 398 nM
[14]
  IC50: 88.9 nM
[15]
  GI50: 617 nM
[16]
  GI50: 295 nM
[17]
  GI50: > 100000 nM
[18]
  GI50: 417 nM
[19]
  GI50: 661 nM
[59]
  GI50: 269 nM
[20]
  GI50: 550 nM
[22]
  GI50: 1950 nM
[23]
  GI50: 490 nM
[24]
  GI50: 933 nM
[25]
  GI50: 427 nM
[26]
  GI50: 372 nM
[27]
  IC50: 57.3 nM
[28]
  GI50: 2880 nM
[29]
  GI50: 407 nM
[30]
  GI50: 363 nM
[31]
  GI50: 257 nM
[32]
  GI50: 407 nM
[33]
  GI50: 389 nM
[34]
  GI50: 24.6 nM
[35]
  GI50: 7410 nM
[36]
  GI50: 977 nM
[37]
  GI50: 407 nM
[38]
  GI50: 708 nM
[39]
  GI50: 302 nM
[60]
  GI50: 501 nM
[40]
  GI50: 603 nM
[41]
  GI50: 141 nM
[42]
  GI50: 407 nM
[43]
  GI50: 209 nM
[44]
  GI50: 417 nM
[45]
  GI50: 380 nM
[46]
  GI50: 977 nM
[47]
  GI50: > 100000 nM
[48]
  GI50: 251 nM
[49]
  GI50: 195 nM
[50]
  GI50: 617 nM
[51]
  GI50: 295 nM
[52]
  GI50: 631 nM
[61]
  GI50: 263 nM
[53]
  GI50: 1550 nM
[54]
  GI50: 309 nM
[55]
  GI50: 417 nM
